FGF22 binding: binders of human FGF22 protein, primary screen, FGF22 synaptogenesis inhibitor project, biophysical, thermal shift, single point. Fibroblast growth factor 22 (Homo sapiens), Q9HCT0. recombinant FGF22 thermal shift, SYPRO orange fluorescence; percent of sucrose octasulfate shift, DMSO zero. activity (Tm shift, normalised), % at 9.99 µM. hit rate 1.5% among 340,000. AID 651658, 2012;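 active means mean Tm shift, scaled 0 neutral to 100 positive control, at about 1.3% or above, every replicate too, limit read from the data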
VLA-4 inh: inhibition in human VLA-4 binding assay, primary screen, VLA-4 allosteric modulator project, MLPCN library, flow cytometry, VLA-4 expressing cells; Integrin alpha-4 (Homo sapiens), P13612; ligand binding flow cytometry; inhibition, % (about 7 µM as worked out from the volumes in the protocol); hit rate 0.2% among 330,000; in the data active means inhibition above about 50%
Exocytosis inh: LAMP-1 surface exposure blockers, TALL-104 cells – cell-based, flow cytometry, MLPCN library, primary screen | AID 651702, 2012 | TALL-104 LAMP-1 surface exposure; cells stimulated with thapsigargin and PMA | hit rate 0.66% among 360,000 | inhibition, % at 10 µM;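 active means inhibition above about 55%, limit read from the data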
MT1-MMP act inh: blockers of MT1-MMP proenzyme processing, primary screen, HT1080 RFP-PRO-GFP cells, GFP/RFP fluorescence | Matrix metalloproteinase-14 (Homo sapiens), P50281 | GFP/RFP ratio fluorescence, overnight; percent of plate control window, DMSO zero | GFP/RFP ratio change, % at 20 µM | hit rate 0.061% among 360,000;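 active means GFP/RFP ratio change of at least 30% with cell ATP level not reduced by more than half and red fluorescence within 50% of control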
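Test system: HT1080 RFP-PRO-GFP cells; Benchmarks: DMSO and RFP-L50D-GFP cell wells; Timing: cells overnight before dosing, compound overnight, 37 °C, 5% CO2; Compound: one 20 µM compound dose with 1% DMSO; Read-out: GFP/RFP fluorescence ratio.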
ABCB6 inh MLPCN: ABCB6 transporter inhibitors, primary screen, K562-ABCB6 cells, flow cytometry, MLPCN library; ATP-binding cassette sub-family B member 6 (Homo sapiens), Q9NP58; K562-ABCB6 porphyrin accumulation, 1 h; stronger effect = lower value; fluorescence ratio to DMSO, % at 10 µM; hit rate 0.19% among 360,000;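 active means fluorescence ratio to DMSO below 75%, the collection mean minus 3 SD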;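 further: signal is porphyrin accumulated inside mitochondria; lower ratio means ABCB6 inhibition with less porphyrin fluorescence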
Target sequence (Q9NP58 whole entry, looked up): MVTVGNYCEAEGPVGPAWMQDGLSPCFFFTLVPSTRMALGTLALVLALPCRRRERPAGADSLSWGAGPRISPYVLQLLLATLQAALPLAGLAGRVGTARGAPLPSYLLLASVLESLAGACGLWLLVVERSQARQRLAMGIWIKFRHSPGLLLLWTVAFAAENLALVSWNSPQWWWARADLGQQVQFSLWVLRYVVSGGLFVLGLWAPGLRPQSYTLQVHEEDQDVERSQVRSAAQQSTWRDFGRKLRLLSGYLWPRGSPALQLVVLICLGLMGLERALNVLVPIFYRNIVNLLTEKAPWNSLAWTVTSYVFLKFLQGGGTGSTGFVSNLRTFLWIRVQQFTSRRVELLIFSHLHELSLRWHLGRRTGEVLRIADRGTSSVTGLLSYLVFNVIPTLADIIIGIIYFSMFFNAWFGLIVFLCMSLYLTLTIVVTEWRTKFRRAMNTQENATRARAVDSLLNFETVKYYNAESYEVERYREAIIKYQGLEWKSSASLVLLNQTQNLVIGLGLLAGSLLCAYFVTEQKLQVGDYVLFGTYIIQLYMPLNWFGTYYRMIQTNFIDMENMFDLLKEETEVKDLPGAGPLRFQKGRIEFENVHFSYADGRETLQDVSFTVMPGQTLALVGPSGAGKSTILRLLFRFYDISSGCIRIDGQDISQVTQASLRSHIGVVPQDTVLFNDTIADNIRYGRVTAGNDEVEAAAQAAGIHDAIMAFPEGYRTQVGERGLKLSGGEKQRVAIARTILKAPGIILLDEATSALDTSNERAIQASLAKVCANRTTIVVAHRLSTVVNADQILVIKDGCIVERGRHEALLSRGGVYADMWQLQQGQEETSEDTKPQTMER
DAGLB inhibitor: DAGLB lipase inhibitors, primary screen, biochemical, fluorescence, HTS; Diacylglycerol lipase-beta (Homo sapiens), Q8NCG7; HEK293T DAGLB membrane lysate, EnzChek fluorogenic substrate; inhibition, % at 5.17 µM; hit rate 0.059% among 340,000; AID 504411, 2011; in the data active means inhibition above about 34%
ABCB6 inh CP1: ABCB6 transporter inhibitors, confirmation, K562-ABCB6 cells, flow cytometry, cherry pick 1. shares compounds with ABCB6 inh MLPCN. K562-ABCB6 porphyrin accumulation, 1 h; stronger effect = lower value. ratio response (% of DMSO), % at 10 µM. 700 tested, under 10 active;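 active means repeat-averaged ratio response below 75% of DMSO, the collection mean minus 3 SD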;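 further: median porphyrin fluorescence at 575 nm with 488 nm excitation from mitochondria; lower ratio means less porphyrin signal so ABCB6 inhibition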
Numbers stand for hits; i = inactive; nt = no result shown. A selection: hits, their analogues and other compounds. The true share with any hit is near 2%.

SMILES	FGF22 binding	VLA-4 inh	Exocytosis inh	MT1-MMP act inh	ABCB6 inh MLPCN	DAGLB inhibitor	ABCB6 inh CP1
O=C(Nc1ccc(-n2nncc2-c2ccco2)cc1)c1cccc(F)c1	nt	i	i	i	58.0	i	i
CC(=O)Nc1ccc(NC(=O)[C@H](C)NC(=O)c2ccco2)cc1	i	i	i	i	64	i	i
Cc1ccc(S(=O)(=O)N2CCCOC2CNC(=O)C(=O)NCCCn2ccnc2)cc1 (stereo not given)	i	i	i	i	i	i	nt
COc1ccc(-c2cc(C(=O)Nc3ccc(OC)c(OC)c3)[nH]n2)c(C)c1	i	nt	i	i	70.0	nt	i
OC(COc1ccc(Br)cc1)Cn1ccnc1 (stereo not given)	i	i	i	i	74	i	i
CCN(CC(=O)Nc1ccccc1OC)C(=O)CCc1ccccc1	i	i	i	i	i	i	nt
C[C@@H]1CN([C@@H](C)CO)C(=O)c2cc(NS(=O)(=O)c3ccc(Cl)cc3)ccc2O[C@@H]1CN(C)CC1CCCCC1	i	nt	nt	nt	nt	nt	nt
O=C(O)c1ccc(CSCc2ccco2)cc1	nt	i	i	i	74	i	i
CC(C)NCc1nnc(-c2ccc(Cl)cc2)o1	i	i	i	i	71	i	i
O=C(Nc1cccc2cccnc12)c1ccc2c(c1)OCCO2	nt	i	i	i	43.0	i	i
O=C(Nc1ccc(Nc2ccccc2)cc1)Nc1ccccc1Cl	i	i	i	i	10	i	i
Fc1ccc(CNc2ncnc3cc(Cl)ccc23)cc1	i	i	i	i	9.0	i	i
C/C(=N\Nc1nnc(-c2ccccc2)c(-c2ccccc2)n1)c1cccc([N+](=O)[O-])c1	nt	i	i	i	i	i	nt
CCC(=O)N1CCC2(CC1)CN(C(=O)c1cnccn1)[C@H](CO)c1c2c2ccc(OC)cc2n1C	i	nt	nt	nt	nt	nt	nt
O=C(O)C(Cc1ccccc1)NS(=O)(=O)c1ccc2c(c1)OCCO2 (stereo not given)	nt	i	i	i	68.0	i	i
Cc1cc(C)n(-c2nc(SCC(=O)O)c3c4c(sc3n2)COC(C)(C)C4)n1	i	i	i	i	i	i	nt
O=C(N[C@H]1CC[C@H](CCNS(=O)(=O)c2ccccc2Cl)O[C@H]1CO)c1ccc(F)cc1	i	nt	nt	nt	nt	nt	nt
COc1ccc(CCNC(=O)C2CCCN(C(=O)c3ccc(Cl)cc3)C2)cc1 (stereo not given)	i	i	i	i	73.0	i	i
COCCN(C(=O)c1csnn1)C(C(=O)NC1CCCCC1)c1ccccc1F (stereo not given)	i	i	i	i	i	i	nt
CCN(CC)C(=O)[C@H]1CC(CC(=O)NCCc2ccccn2)C(=O)N2CCc3c([nH]c4ccc(OC)cc34)[C@]12C (stereo not given in full)	i	nt	i	i	i	i	nt
O=c1cc(CO)oc(CN2CCN(c3ccccc3)CC2)c1O	nt	i	i	i	73.0	i	i
COc1ccc(OC)c(C2CC(=O)Nc3c2c(=O)[nH]c2ncnn32)c1 (stereo not given)	i	i	i	i	i	i	nt
CCc1nc(SCC(=O)N2CCN(C(=O)c3ccco3)CC2)c2c3c(sc2n1)CCCC3	nt	i	i	i	28	i	i
CC(C)C#Cc1cnc2c(c1)C(=O)N([C@@H](C)CO)C[C@H](C)[C@@H](CN(C)C(=O)C1CCC1)O2	i	nt	nt	nt	nt	nt	nt
CC(=O)c1cccc(NC(=O)c2cccc(NC(=O)c3ccco3)c2)c1	i	i	i	i	i	i	nt
SMILES	FGF22 binding	VLA-4 inh	Exocytosis inh	MT1-MMP act inh	ABCB6 inh MLPCN	DAGLB inhibitor	ABCB6 inh CP1
CCOc1ccc(C(=O)NCC(C)C)cc1	nt	i	i	i	74.0	i	i
COc1ccc(S(=O)(=O)NC(=O)C2(C)CCN2C(=O)Cc2ccccc2Cl)cc1 (stereo not given)	i	nt	i	i	i	nt	i
COc1ccc(S(=O)(=O)n2ccc(-c3ccc(OCCN(C)c4ccccn4)cc3)n2)cc1	nt	i	i	i	73	i	i
CC1=CC(=C2C(=O)c3ccccc3C2=O)C=C(C)N1Cc1ccco1	nt	i	i	i	66.0	i	i
Cc1noc(C)c1S(=O)(=O)Nc1ccc2c(c1)C(=O)N([C@H](C)CO)C[C@H](C)[C@@H](CN(C)Cc1ccncc1)OCCCC[C@@H](C)O2	i	nt	nt	nt	nt	nt	nt
O=C(NCC[C@H]1CC[C@@H](NS(=O)(=O)c2ccccc2)[C@@H](CO)O1)c1ccccc1F	i	nt	nt	nt	nt	nt	nt
COc1cc(OC)c(C#N)c(S(=O)(=O)Cc2ccccc2)c1	nt	i	i	i	68.0	i	i
COc1ccc(NC(=O)N(C)C[C@H]2OCCCC[C@H](C)Oc3ccc(NS(=O)(=O)c4ccc(Cl)cc4)cc3C(=O)N([C@H](C)CO)C[C@@H]2C)cc1	i	nt	nt	nt	nt	nt	nt
CN1CCN(NC(=O)c2cc(-c3ccc(Cl)s3)nc3ccccc23)CC1	i	i	i	i	72	i	i
CCC(=O)N1CCC2(CC1)CN(C(=O)Nc1ccccc1F)[C@@H](CO)c1[nH]c3cc(OC)ccc3c12	i	nt	nt	nt	nt	nt	nt
COCC#Cc1ccc2c(c1)O[C@@H](CN(C)C(=O)C1CCC1)[C@H](C)CN([C@H](C)CO)S2(=O)=O	i	nt	nt	nt	nt	nt	nt
O=C(Cc1cccnc1)N1CC2(C1)[C@@H](c1ccccc1)[C@@H](CO)N2C(=O)C1CC1	i	nt	nt	nt	nt	nt	nt
CC(=O)Oc1ccc(Cl)cc1/C=C/c1cc(OC(C)=O)c2ccccc2n1	nt	i	nt	nt	nt	nt	nt
CN(C)c1ccc2c(c1)Sc1cc(N(C)C)ccc1N2C(=O)c1ccccc1	i	i	i	i	73.0	i	i
COc1ccccc1C#Cc1ccc([C@@H]2[C@@H](CO)N3CCCCN(C(=O)C4CCCC4)C[C@H]23)cc1	i	nt	nt	nt	nt	nt	nt
COCC1CCCN(C(=O)c2ccc(OC3CCN(Cc4ccccn4)CC3)cc2)C1 (stereo not given)	i	i	i	i	12	i	i
COC(=O)COc1cccc(NC(=O)c2ccccc2)c1	nt	i	i	i	74	i	i
CC(C)NC(=O)N(C)C[C@@H]1Oc2ncc(C#Cc3ccncc3)cc2C(=O)N([C@H](C)CO)C[C@@H]1C	i	nt	nt	nt	nt	nt	nt
Cc1ccc(/C(O)=C2/C(=O)C(=O)N(CCN3CCOCC3)C2c2cccnc2)cc1 (stereo not given)	nt	i	i	i	i	i	nt
CCc1ccc(CCC(=O)Nc2sc(C)c(C)c2C(=O)OC)o1	i	i	i	i	69.0	i	i
Cc1ccccc1OCCNC(=O)CSc1ccc(C(F)(F)F)cc1[N+](=O)[O-]	i	i	i	i	70.0	i	i
O=C(Nc1ccc(Br)cc1)c1cccnc1N1CCCCC1	i	i	i	i	73.0	i	i
